Screening data from PubChem.
GalR3 antagonist = GalR3 antagonists in HEK293 cells, primary screen, cell-based, fluorescence readout | Galanin receptor type 3 (Homo sapiens), O60755 | HEK293 GalR3-CNG cAMP membrane potential fluorescence; galR3 body fused to GalR1 C-terminus | inhibition, % at 3 µM | hit rate 0.44% among 360,000;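 active = inhibition above the screen-wide average plus 3 SD, cut at about 13% in these data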;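 also: forskolin and galanin both at EC90 stimulate the cells; cAMP rise reported by CNG channel membrane potential dye signal; 0% = forskolin plus galanin with DMSO and 100% = forskolin alone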
Target sequence (O60755 1-299 limits assumed): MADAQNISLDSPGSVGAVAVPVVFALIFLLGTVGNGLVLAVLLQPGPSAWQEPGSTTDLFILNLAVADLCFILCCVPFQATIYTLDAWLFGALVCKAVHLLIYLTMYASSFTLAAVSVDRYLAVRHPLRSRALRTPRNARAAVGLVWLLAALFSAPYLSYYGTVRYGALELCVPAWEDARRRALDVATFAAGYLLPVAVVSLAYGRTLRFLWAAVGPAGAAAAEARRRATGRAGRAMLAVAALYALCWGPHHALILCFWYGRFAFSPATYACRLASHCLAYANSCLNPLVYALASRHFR
OX1R antag-1 = antagonists of human orexin 1 receptor (OX1R); Orexin/Hypocretin receptor type 1 (Homo sapiens), O43613; OX1R-expressing cells, FRET antagonist read-out; inhibition, % at 6.6 µM; hit rate 1.8% among 330,000; AID 485270, 2010; in the data active = inhibition mostly above about 38%, no sharp cut-off; inactive = mostly below about 40%;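 also: 0% = agonist challenge alone and 100% = reference antagonist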
TAAR1 antagonist = human TAAR1 antagonists, primary screen, Fluo-8 calcium fluorescence, CHO RD-HGA16 cells; Trace amine-associated receptor 1 (Homo sapiens), Q96RJ0; antagonist; inhibition, % at 3 µM; hit rate 1.5% among 360,000;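 active = inhibition above a per-plate cutoff, the mean inhibition of test compounds on that plate plus 3 SD, cut at about 49% in these data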;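 also: 0% = DMSO plus EC80 beta-PEA response and 100% = DMSO alone without agonist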
Target sequence (Q96RJ0 whole entry, looked up): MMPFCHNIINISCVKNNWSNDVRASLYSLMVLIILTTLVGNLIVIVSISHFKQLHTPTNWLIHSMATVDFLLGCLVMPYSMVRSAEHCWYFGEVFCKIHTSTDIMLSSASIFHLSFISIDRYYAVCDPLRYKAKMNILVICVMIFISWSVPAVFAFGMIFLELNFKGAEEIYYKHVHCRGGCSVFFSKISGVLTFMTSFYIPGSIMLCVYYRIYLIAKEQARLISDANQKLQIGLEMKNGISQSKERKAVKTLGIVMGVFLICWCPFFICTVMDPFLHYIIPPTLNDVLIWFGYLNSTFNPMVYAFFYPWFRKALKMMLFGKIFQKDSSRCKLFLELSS
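Test system – hTAAR1-expressing CHO RD-HGA16 cells, Gα16-coupled · Reagent – β-PEA at EC80 concentration, post-compound challenge · Compound dosing – 3 µM, single point · Timing – 140 s kinetic read after compound, 140 s after agonist · Detection – Fluo-8 intracellular calcium dye fluorescence, real-time kinetic reads · Control set – DMSO and EC80 PEA controls · Repeats – n of 1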
TAAR1 agonist = human TAAR1 agonists, primary screen, Fluo-8 calcium fluorescence, CHO RD-HGA16 cells. vehicle wells 0%, saturating PEA agonist 100%. activation, % at 3 µM. hit rate 0.99% among 360,000. AID 624467, 2012;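 active = activation above the mean activation of all test compounds in the run plus 3 SD, cut at about 38% in these data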
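System: CHO-derived RD-HGA16 cells with stable Gα16 and human TAAR1 / Times: 17-24 h plating, Fluo-8 75 min 37 °C, 30 min RT / Technique: calcium-sensitive Fluo-8 signal, excitation 470-495, emission 515-575 nm / Measure: % activation relative to PEA EC100 response / Benchmarks: DMSO and PEA EC100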
OX1R antag-2 = OX1R (HCRTR1) antagonists, primary screen, fluorescence, CHO/OX1R cells, Fluo-8 calcium, orexin A | Orexin/Hypocretin receptor type 1 (Homo sapiens), O43613 | Fluo-8 calcium fluorescence | inhibition, % at 5 µM | hit rate 0.43% among 330,000;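 active = inhibition above its plate's threshold, mean inhibition of all tested compounds on the plate plus 3 SD, cut at about 37% in these data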;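 also: 0% = orexin A challenge wells and 100% = SB-334867-A antagonist wells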
CHO parental Ca = ATP-evoked calcium signal inhibitors, parental CHO, primary screen, counter-screen for OX1R antagonist project, cell-based, fluorescence, Fluo-8 calcium dye. hit rate 0.63% among 330,000. AID 463079, 2010. parental CHO-K1, ATP-induced calcium, Fluo-8 fluorescence. inhibition, % at 5.6 µM;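 active = inhibition above that plate's mean sample inhibition plus 3 SD, cut at about 26% in these data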;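 also: 0% = ATP-challenged DMSO wells and 100% = DMSO wells without ATP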
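Assay system – parental CHO cells · Reagent – ATP stimulus · Detection – intracellular calcium via Fluo-8 no-wash fluorescent dye · Evaluation – percent inhibition of ATP-evoked calcium rise, normalized to controls · Controls – ATP wells versus no-ATP DMSO wells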
GalR3 conf = GalR3 antagonist hit confirmation, cell-based, fluorescence, triplicate. AID 652245, 2013. shares compounds with GalR3 antagonist. hit rate 59% among 1,600. inhibition, % at 3 µM. HEK293 GalR3 CNG cAMP biosensor, membrane potential fluorescence; galR3 fused to GalR1 carboxy tail; challenged with forskolin and galanin at EC90;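 active = inhibition above the primary screen's cutoff, the mean inhibition of all screened compounds plus 3 SD, cut at about 13% in these data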;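 also: 0% = forskolin plus galanin and 100% = forskolin alone with DMSO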
HEK-CNG parental = nonspecific cAMP agonists in parental HEK-CNG cells, counter-screen for GalR3 antagonist project, cell-based, fluorescence, high throughput | AID 652268, 2013 | shares compounds with GalR3 antagonist | hit rate 10% among 1,600 | HEK293-CNG parental cells, cAMP membrane potential fluorescence; normalised: DMSO wells 0%, forskolin wells 100% | activation, % at 3 µM; in the data active = activation above about 1.3%
The depositor's hits bear a star; · = not tested or not shown; ! = not confirmed by another sample. Sampled rows, rich in hits. Any-hit rate of the full collection: about 4.2%.

SMILES	GalR3 antagonist	OX1R antag-1	TAAR1 antagonist	TAAR1 agonist	OX1R antag-2	CHO parental Ca	GalR3 conf	HEK-CNG parental
O=C(CC12CC3CC(CC(Br)(C3)C1)C2)NC1=NCCS1	-1.4	1.5	-23.9	4.9	-35.6	-1.5	·	·
O=C(O)C1CCCN(S(=O)(=O)c2ccccc2[N+](=O)[O-])C1 (stereo not drawn)	-8.7	2.0	2.0	6.7	-1.0	-5.7	·	·
COc1ccc(CC(=O)Nc2cccc(S(=O)(=O)N3CCCCCC3)c2)cc1OC	104.5*	22.8	35.0	15.2	4.1	48.8*	99.2*	-0.8
OCCNCCOc1ccccc1F	12.8*	24.1	8.3	3.3	-11.9	-7.2	0.0	0.4
CC(CC(=O)Nc1ccc(Cl)c(S(=O)(=O)N2CCOCC2)c1)c1ccccc1 (stereo not drawn)	96.0*	·	41.6	11.2	·	·	120.3*	-0.8
CCN(CC)S(=O)(=O)c1ccc(NC(=O)c2ccc(OCC3CCCO3)cc2)cc1 (stereo not drawn)	34.5*	7.0	46.8	17.4	10.7	-4.0	104.2*	-0.3
COc1ccccc1NC(=O)c1cc[n+](C)cc1	-8.4	24.8	2.3	4.0	-5.4	-3.8	·	·
O=C(CNCc1ccccc1Cl)Nc1cc(S(=O)(=O)N2CCOCC2)ccc1Cl	-6.4	10.2	33.6	22.4	-4.1	-10.7	·	·
Nc1cc(Cl)ccc1C(=O)OCC(=O)N1CCCC1	-5.0	-8.7	-11.6	0.6	-13.3	-3.9	·	·
COc1cccc(CNC(=O)CCNC(=O)N2CC(=O)Nc3ccccc32)c1	-5.6	·	-8.4	0.2	·	·	·	·
CN(C)S(=O)(=O)c1cccc(NC(=O)c2cc(=O)[nH]c3ccccc23)c1	-2.4	7.0	1.5	1.6	-12.9	-7.4	·	·
Cc1ccc(C)c(-n2c(SCC(=O)NC(C(=O)O)C(C)C)nnc2-c2cccc(Cl)c2)c1 (stereo not drawn)	-7.5	22.1	2.4	6.1	-26.7	-12.2	·	·
FC(F)(F)c1ccccc1Cc1c(-c2ccco2)nc2c3ccccc3ccn12	18.7*	·	-22.9	5.1	·	·	35.3*	0.7
CCn1nc(NS(=O)(=O)c2ccc(C)cc2)c2cc3ccccc3nc21	3.5	4.0	-9.6	-1.4	-9.5	-24.1	·	·
COc1cc(/C=C/C2=NNC(=O)CC2)cc(OC)c1OC	20.2*	3.4	-11.9	4.0	-15.9	-11.7	15.5*	0.2
Cc1ccc(Cl)cc1N1CCN(C(=O)C(=O)N2CCCCC2)CC1	-3.1	1.0	-1.3	6.4	-23.8	-17.5	·	·
NS(=O)(=O)c1ccc(CCNC(=O)CN2CCC(Cc3ccccc3)CC2)cc1	14.7*	-2.8	-15.6	3.4	-11.3	1.8	6.5	0.2
O=C(CN1C(=O)CCC1=O)Nc1cccc2c1C(=O)NC2=O	20.6*	5.9	-27.2	3.7	11.6	-0.9	15.1*	0.0
CCCN(CC(=O)Nc1ccc(F)c(F)c1F)Cc1cc(=O)n2ccsc2n1	-1.1	23.1	-8.1	0.9	-24.7	-20.9	·	·
CCN1C/C(=C/c2ccc(OC)c(O)c2)C(=O)/C(=C/c2ccc(OC)c(O)c2)C1	-9.2	15.5	1.8	4.5	-23.3	-15.7	·	·
Oc1ccc2ccccc2c1CN1CCCCC1	14.3*	·	-20.7	6.0	·	·	17.4*	0.3
COc1cccc(OCCn2cc(C(C)=O)c3ccccc32)c1	26.8*	19.7	21.3	11.6	1.5	32.1*	20.8*	0.2
Cc1ccc(-n2c(C)cc(C=C3C(=O)CC(C)(C)CC3=O)c2C)cc1	0.7	9.9	-16.3	0.5	-24.8	-8.6	·	·
COc1ccc(CN2CCN(C(=O)c3ccc(S(=O)(=O)N4CCCCCC4)cc3)CC2)cc1	26.5*	·	17.9	6.3	·	·	90.4*	-0.6
CC12CCC(C(=O)N(Cc3ccccc3)Cc3ccccc3)(OC1=O)C2(C)C (stereo not drawn)	-2.3	29.4	24.7	13.4	-4.8	-14.0	·	·
SMILES	GalR3 antagonist	OX1R antag-1	TAAR1 antagonist	TAAR1 agonist	OX1R antag-2	CHO parental Ca	GalR3 conf	HEK-CNG parental
Cc1nn(-c2ccc(NC(=O)c3ccncc3)cc2)c(C)c1Cl	74.5*	·	37.7	18.8	·	·	109.5*	-0.4
O=C(Nc1ccc(Cl)cc1)NC1CCCC1Cc1ccco1 (stereo not drawn)	·	23.5	·	·	0.6	-6.9	·	·
O=C(N/N=C/c1cccc(OCc2ccccc2)c1)c1ccc(Br)cc1	-0.7	15.5	37.5	0.8	-13.7	-10.1	·	·
CCc1nnc(NC(=O)c2nn(-c3ccccc3)nc2C)s1	5.9	3.0	3.3	0.1	-28.2	-14.4	·	·
Cc1ccc(NC(=O)OCc2ccccc2S(C)=O)cc1 (stereo not drawn)	14.6*	15.9	2.5	11.8	-23.9	-5.1	28.9*	-0.3
CCc1ccc(N2C(=O)CN(Cc3ccccc3)C2=S)cc1	-4.7	6.9	9.9	-0.6	-22.6	0.5	·	·
CCCCCC(O)C=CC1C(O)CC(O)C1CC=CCCCC(=O)O (stereo not drawn)	95.9*	·	-1.3	0.4	·	·	95.3*	0.4
O=C1CCC(=O)N1CC(=O)N1c2ccccc2Sc2ccccc21	0.3	6.3	-13.3	4.0	-3.0	-9.8	·	·
CCN(CC(=O)NCCCN1CCOCC1)S(=O)(=O)c1ccc(F)cc1	19.1*	8.0	-3.0	-1.1	11.7	4.3	3.0	0.0
O=C(CCNC(=O)c1ccc([N+](=O)[O-])cc1)NCc1ccccc1	-2.3	·	9.2	2.1	·	·	·	·
CC1CC(C)(C)NC(=S)N1CCCC(=O)Nc1ccc(Cl)cc1 (stereo not drawn)	0.4	4.0	-4.1	0.9	-23.4	-14.5	·	·
